Laboratory results reported in ChEMBL document CHEMBL6115024 (J Med Chem, 2025).
Blank lines part the entries; values can stand above or below the compound they belong to. Activity calls are given as the source filed them. No cut-off for these calls is given here.

Assays:
[1] = target: T1, Glucagon-like peptide 1 receptor (Homo sapiens, UniProt P43220); experiment: Agonist activity at GLP-1 receptor (unknown origin) overexpressed in CHO-K1 cells assessed as cAMP production incubated for 30 mins in presence of HSA by HitHunter cAMP assay; assay type: functional, cell-based
T1 sequence (P43220 whole entry): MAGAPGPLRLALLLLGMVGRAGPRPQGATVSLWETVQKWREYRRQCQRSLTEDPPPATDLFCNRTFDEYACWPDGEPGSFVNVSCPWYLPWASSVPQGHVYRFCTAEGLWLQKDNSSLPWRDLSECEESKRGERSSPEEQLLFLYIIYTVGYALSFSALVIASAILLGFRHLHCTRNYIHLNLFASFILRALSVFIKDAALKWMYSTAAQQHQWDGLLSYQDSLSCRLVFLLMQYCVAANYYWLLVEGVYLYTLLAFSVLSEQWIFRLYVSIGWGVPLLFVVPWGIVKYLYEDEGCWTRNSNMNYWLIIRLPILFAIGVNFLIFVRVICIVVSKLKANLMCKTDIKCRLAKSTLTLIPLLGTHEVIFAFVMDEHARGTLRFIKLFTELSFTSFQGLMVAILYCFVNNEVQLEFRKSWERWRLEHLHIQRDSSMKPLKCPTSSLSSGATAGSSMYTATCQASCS

[2] = target: T1, Glucagon-like peptide 1 receptor; experiment: Agonist activity at GLP-1 receptor (unknown origin) overexpressed in CHO-K1 cells assessed as cAMP production incubated for 30 mins by HitHunter cAMP assay; assay type: functional, cell-based
Mus musculus [3] = experiment: Effect on liver weight in db/db mouse at 10 to 30 nmol/kg, sc treated for 8 weeks administered on every 2 days; assay type: functional, organism-based; conditions: dose 10-30 nmol/kg
Method in brief: (§1)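 db/db mice dosed sc with PBS or 10 or 30 nmol/kg every 2 days for 8 weeks; body weight, food and water intake recorded every 2 days; on day 59 heart, liver, iWAT and BAT excised and weighed; mean ± SEM, ANOVA with multiple comparisons.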

Mus musculus [4] = experiment: Induction of glycemic control in db/db mouse assessed as reduction in macrovesicular steatosis in liver at 10 to 30 nmol/kg, sc treated for 8 weeks administered on every 2 days by H and E staining based analysis; assay type: functional, organism-based; conditions: dose 10-30 nmol/kg
Method in brief: (§2)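 After 8 weeks of sc dosing (10 or 30 nmol/kg every 2 days) of db/db mice, liver and iWAT fixed in 4% paraformaldehyde, paraffin-embedded, sectioned and H&E stained; adipocyte area and diameter distributions and liver steatosis, hypertrophy, ballooning scored.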

Mus musculus [5] = experiment: Induction of glycemic control in db/db mouse assessed as reduction in hepatocyte ballooning at 10 to 30 nmol/kg, sc treated for 8 weeks administered on every 2 days by H and E staining based analysis; assay type: functional, organism-based; conditions: dose 10-30 nmol/kg; method in brief: as §2
Mus musculus [6] = experiment: Blood glucose lowering effect in db/db mouse assessed as blood glucose level at 30 nmol/kg, sc treated for 8 weeks administered on every 2 days (reference value: 17 to 30 mmol/L); assay type: functional
Mus musculus [7] = experiment: Induction of glycemic control in db/db mouse assessed as reduction in large lipid droplets in liver at 10 to 30 nmol/kg, sc treated for 8 weeks administered on every 2 days by H and E staining based analysis; assay type: functional, organism-based; conditions: dose 10-30 nmol/kg; method in brief: as §2
Mus musculus [8] = experiment: Induction of glycemic control in db/db mouse assessed as reduction in blood glucose level at 30 nmol/kg, sc measured after 48 hrs; assay type: functional, organism-based
Mus musculus [9] = experiment: Effect on heart weight in db/db mouse at 10 to 30 nmol/kg, sc treated for 8 weeks administered on every 2 days; assay type: functional, organism-based; conditions: dose 10-30 nmol/kg; method in brief: as §1
Pancreatic islet = experiment: Induction of insulin secretion in C57BL6/J mouse pancreatic islet at 10 to 100 nM incubated for 24 hrs in presence of 2.5 mM glucose by ELISA; assay type: functional, cell-based; conditions: dose 10-100 nM
Mus musculus [10] = experiment: Inhibition of fatty liver in GAN-DIO-NASH C57BL/6JNarl mouse assessed as improvement in liver health at 30 nmol/kg, sc qd for 70 days; assay type: functional, organism-based; conditions: time 70.0 day
Method in brief: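 Male GAN-DIO-NASH mice on GAN diet dosed daily with PBS or 5–30 nmol/kg for 10 weeks; body weight, fat mass and ALT on days 0 and 70, liver H&E at 20×, liver triglycerides post-treatment; mean ± SEM, ANOVA or Student's t test.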

Mus musculus [11] = experiment: Induction of glycemic control in db/db mouse assessed as reduction in proportion of iWAT weight to total body weight at 10 to 30 nmol/kg, sc treated for 8 weeks administered on every 2 days; assay type: functional, organism-based; conditions: dose 10-30 nmol/kg; method in brief: as §1
Mus musculus [12] = experiment: Induction of glycemic control in diet-induced obese C57BL/6 mouse assessed as reduction in fat mass at 3 to 100 nmol/kg, sc treated for 40 days administered on every 4 days; assay type: functional, organism-based; conditions: dose 3-100 nmol/kg, time 40.0 day
Method in brief: (§3)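 Male C57BL/6 mice fed 45% kcal fat diet from 6 to 18–20 weeks old, kept on diet, given sc PBS (100 μL) or 3–100 nmol/kg every 4 days for 40 days; glucose monitored; body weight, composition, blood chemistry and H&E histology of fixed liver and iWAT assessed post-treatment.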

Mus musculus [13] = experiment: Induction of glycemic control in diet-induced obese C57BL/6 mouse assessed as reduction in blood glucose level at 30 nmol/kg, sc treated for 40 days administered on every 4 days relative to control; assay type: functional, organism-based; conditions: time 40.0 day
Mus musculus [14] = experiment: Induction of glycemic control in diet-induced obese C57BL/6 mouse assessed as decrease in proportion of large adipocytes at 3 to 100 nmol/kg, sc treated for 40 days administered on every 4 days by H and E staining based analysis; assay type: functional, organism-based; conditions: dose 3-100 nmol/kg, time 40.0 day; method in brief: as §3
Mus musculus [15] = experiment: Induction of glycemic control in diet-induced obese C57BL/6 mouse assessed as decrease in total cholesterol level at 100 nmol/kg, sc treated for 40 days administered on every 4 days; assay type: functional, organism-based; conditions: time 40.0 day; method in brief: as §3
Mus musculus [16] = experiment: Induction of glycemic control in diet-induced obese C57BL/6 mouse assessed as increase in proportion of small adipocytes at 3 to 100 nmol/kg, sc treated for 40 days administered on every 4 days by H and E staining based analysis; assay type: functional, organism-based; conditions: dose 3-100 nmol/kg, time 40.0 day; method in brief: as §3
Mus musculus [17] = experiment: Induction of glycemic control in db/db mouse assessed as reduction in polyphagia at 10 to 30 nmol/kg, sc treated for 8 weeks administered on every 2 days; assay type: functional, organism-based; conditions: dose 10-30 nmol/kg; method in brief: as §1
Mus musculus [18] = experiment: Induction of glycemic control in db/db mouse assessed as reduction in blood glucose level administered subcutaneously measured upto 120 hrs; assay type: functional, organism-based; conditions: dose 1-100 nmol/kg, route sc
Mus musculus [19] = experiment: Induction of glycemic control in db/db mouse assessed as reduction in microvesicular steatosis in liver at 10 to 30 nmol/kg, sc treated for 8 weeks administered on every 2 days by H and E staining based analysis; assay type: functional, organism-based; conditions: dose 10-30 nmol/kg; method in brief: as §2
Mus musculus [20] = experiment: Induction of glycemic control in diet-induced obese C57BL/6 mouse assessed as increase in lean mass at 3 to 100 nmol/kg, sc treated for 40 days administered on every 4 days; assay type: functional, organism-based; conditions: dose 3-100 nmol/kg, time 40.0 day; method in brief: as §3
Mus musculus [21] = experiment: Effect on brown adipose tissue weight in db/db mouse at 10 to 30 nmol/kg, sc treated for 8 weeks administered on every 2 days; assay type: functional, organism-based; conditions: dose 10-30 nmol/kg; method in brief: as §1
Mus musculus [22] = experiment: Effect on ALT level in diet-induced obese C57BL/6 mouse at 3 to 100 nmol/kg, sc treated for 40 days administered on every 4 days; assay type: functional, organism-based; conditions: dose 3-100 nmol/kg, time 40.0 day
Mus musculus [23] = experiment: Induction of glycemic control in db/db mouse assessed as reduction in […] in liver at 10 to 30 nmol/kg, sc treated for 8 weeks administered on every 2 days by H and E staining based analysis; assay type: functional, organism-based; conditions: dose 10-30 nmol/kg
Mus musculus [24] = experiment: Induction of glycemic control in db/db mouse assessed as reduction in polydipsia at 10 to 30 nmol/kg, sc treated for 8 weeks administered on every 2 days; assay type: functional, organism-based; conditions: dose 10-30 nmol/kg; method in brief: as §1
Mus musculus [25] = experiment: Induction of glycemic control in db/db mouse assessed as reduction in blood glucose level at 1 to 100 nmol/kg, sc measured upto 120 hrs; assay type: functional, organism-based
Method in brief: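 db/db mice, three per dose group, got a single sc dose of 1, 3, 10, 30 or 100 nmol/kg, with a PBS control. Blood glucose was measured before dosing and at multiple time points after. EC50 was derived from the dose–response profiles by nonlinear regression. Mean ± SEM.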

Albumin = Albumin (Homo sapiens, UniProt P02768); experiment: Binding affinity to CM5-chip immobilized human serum albumin assessed as fold change in equilibrium association constant by SPR analysis relative to semaglutide
Sequence of Albumin (P02768 whole entry): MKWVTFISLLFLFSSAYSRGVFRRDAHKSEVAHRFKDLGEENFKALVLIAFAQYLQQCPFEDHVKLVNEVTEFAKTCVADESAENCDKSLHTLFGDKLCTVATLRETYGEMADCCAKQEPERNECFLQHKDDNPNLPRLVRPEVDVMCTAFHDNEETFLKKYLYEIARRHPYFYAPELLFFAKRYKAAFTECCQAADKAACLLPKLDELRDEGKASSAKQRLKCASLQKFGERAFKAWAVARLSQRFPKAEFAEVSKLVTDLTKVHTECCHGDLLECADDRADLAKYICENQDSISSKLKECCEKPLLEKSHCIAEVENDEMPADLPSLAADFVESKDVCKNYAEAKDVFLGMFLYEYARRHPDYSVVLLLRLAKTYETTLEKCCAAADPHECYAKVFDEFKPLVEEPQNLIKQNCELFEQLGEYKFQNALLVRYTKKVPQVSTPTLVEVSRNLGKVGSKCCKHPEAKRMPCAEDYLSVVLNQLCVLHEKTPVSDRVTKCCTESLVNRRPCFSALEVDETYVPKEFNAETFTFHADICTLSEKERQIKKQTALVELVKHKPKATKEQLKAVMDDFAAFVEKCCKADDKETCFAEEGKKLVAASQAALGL

Structure (SMILES): CCCCCCCCCCCCCCCC(=O)N[C@@H](CCC(=O)NCCCC[C@@H](NC(=O)CCOCCOCCOCCOCCNC(=O)CCc1cn(CC(=O)N[C@@H](CCC(=O)NCCCC[C@H](NC(=O)[C@H](C)NC(=O)[C@H](C)NC(=O)[C@H](CCC(N)=O)NC(=O)CNC(=O)[C@H](CCC(=O)O)NC(=O)[C@H](CC(C)C)NC(=O)[C@H](Cc2ccc(O)cc2)NC(=O)[C@H](CO)NC(=O)[C@H](CO)NC(=O)[C@@H](NC(=O)[C@H](CC(=O)O)NC(=O)[C@H](CO)NC(=O)[C@@H](NC(=O)[C@H](Cc2ccccc2)NC(=O)[C@@H](NC(=O)CNC(=O)[C@H](CCC(=O)O)NC(=O)C(C)(C)NC(=O)[C@@H](N)Cc2cnc[nH]2)[C@@H](C)O)[C@@H](C)O)C(C)C)C(=O)N[C@@H](CCC(=O)O)C(=O)N[C@@H](Cc2ccccc2)C(=O)N[C@H](C(=O)N[C@@H](C)C(=O)N[C@@H](Cc2c[nH]c3ccccc23)C(=O)N[C@@H](CC(C)C)C(=O)N[C@H](C(=O)N[C@@H](CCCNC(=N)N)C(=O)NCC(=O)N[C@@H](CCCNC(=N)N)C(=O)NCC(=O)O)C(C)C)[C@@H](C)CC)C(=O)O)nn1)C(=O)NCCOCCOCCOCCOCCC(=O)N[C@H](CCCCNC(=O)CC[C@@H](NC(=O)CCCCCCCCCCCCCCCCC(=O)O)C(=O)O)C(=O)O)C(=O)O
EC50 [1]: 43.3 nM
EC50 [2]: 0.92 nM

Activity (Mus musculus [23]): Active
EC50 (Mus musculus [25]): 9.24 nM
Structure (SMILES): CC[C@H](C)[C@H](NC(=O)[C@H](Cc1ccccc1)NC(=O)[C@H](CCC(=O)O)NC(=O)[C@H](CCCCNC(=O)COCCOCCNC(=O)COCCOCCNC(=O)CC[C@H](NC(=O)CCCCCCCCCCCCCCCCC(=O)O)C(=O)O)NC(=O)[C@H](C)NC(=O)[C@H](C)NC(=O)[C@H](CCC(N)=O)NC(=O)CNC(=O)[C@H](CCC(=O)O)NC(=O)[C@H](CC(C)C)NC(=O)[C@H](Cc1ccc(O)cc1)NC(=O)[C@H](CO)NC(=O)[C@H](CO)NC(=O)[C@@H](NC(=O)[C@H](CC(=O)O)NC(=O)[C@H](CO)NC(=O)[C@@H](NC(=O)[C@H](Cc1ccccc1)NC(=O)[C@@H](NC(=O)CNC(=O)[C@H](CCC(=O)O)NC(=O)C(C)(C)NC(=O)[C@@H](N)Cc1cnc[nH]1)[C@@H](C)O)[C@@H](C)O)C(C)C)C(=O)N[C@@H](C)C(=O)N[C@@H](Cc1c[nH]c2ccccc12)C(=O)N[C@@H](CC(C)C)C(=O)N[C@H](C(=O)N[C@@H](CCCNC(=N)N)C(=O)NCC(=O)N[C@@H](CCCNC(=N)N)C(=O)NCC(=O)O)C(C)C
Activity (Mus musculus [3]): No effect
Activity (Mus musculus [4]): Active
Activity (Mus musculus [5]): Active
Activity (Mus musculus [6]): 17.7 mmol/L
Activity (Mus musculus [7]): Active
Activity (Mus musculus [8]): inactive
Activity (Mus musculus [9]): No effect
Activity (Pancreatic islet): inactive
inhibition (Mus musculus [10]): Active
Activity (Mus musculus [11]): Active
Activity (Mus musculus [12]): inactive
Activity (Mus musculus [13]): inactive
Activity (Mus musculus [14]): inactive
Activity (Mus musculus [15]): Active
Activity (Mus musculus [16]): inactive
Activity (Mus musculus [17]): Active
Activity (Mus musculus [18]): Dose-dependent-effect
Activity (Mus musculus [19]): Active
Activity (Mus musculus [20]): inactive
Activity (Mus musculus [21]): No effect
Activity (Mus musculus [22]): No effect
Activity (Mus musculus [24]): Active

fold change (FC) (Albumin): 8
Structure (SMILES): CCCCCCCCCCCCCCCC(=O)N[C@@H](CCC(=O)NCCCC[C@H](NC(=O)CCOCCOCCOCCOCCNC(=O)CCc1cn(CC(=O)N[C@@H](CCC(=O)NCCCC[C@H](NC(=O)[C@H](C)NC(=O)[C@H](C)NC(=O)[C@H](CCC(N)=O)NC(=O)CNC(=O)[C@H](CCC(=O)O)NC(=O)[C@H](CC(C)C)NC(=O)[C@H](Cc2ccc(O)cc2)NC(=O)[C@H](CO)NC(=O)[C@H](CO)NC(=O)[C@@H](NC(=O)[C@H](CC(=O)O)NC(=O)[C@H](CO)NC(=O)[C@@H](NC(=O)[C@H](Cc2ccccc2)NC(=O)[C@@H](NC(=O)CNC(=O)[C@H](CCC(=O)O)NC(=O)[C@H](C)NC(=O)[C@@H](N)Cc2cnc[nH]2)[C@@H](C)O)[C@@H](C)O)C(C)C)C(=O)N[C@@H](CCC(=O)O)C(=O)N[C@@H](Cc2ccccc2)C(=O)N[C@H](C(=O)N[C@@H](C)C(=O)N[C@@H](Cc2c[nH]c3ccccc23)C(=O)N[C@@H](CC(C)C)C(=O)N[C@H](C(=O)N[C@@H](CCCNC(=N)N)C(=O)NCC(=O)N[C@@H](CCCNC(=N)N)C(=O)NCC(=O)O)C(C)C)[C@@H](C)CC)C(=O)O)nn1)C(=O)NCCOCCOCCOCCOCCC(=O)N[C@@H](CCCCNC(=O)CC[C@H](NC(=O)CCCCCCCCCCCCCCC)C(=O)O)C(=O)OC)C(=O)O
